Source: ChEMBL document CHEMBL4350995, “Synthesis and antiproliferative activity of culicinin D analogues containing simplified AHMOD-based residues” (Eur J Med Chem, 2019)
Numbered stars: 1 amine (or outer) side, 2 acyl side, 3 side chain; on linkers, the order of the positions; unused ones are H or OH. Square brackets hold non-standard residues; d marks the D form. Peptide text beside a SMILES is read from it. * marks the point of attachment. X3 = CCC(=O)C[C@@H](O)C[C@@H](C)C[C@H](N[*:1])C(=O)[*:2]; X8 = CCC(=O)C[C@H](O)C[C@@H](C)C[C@H](N[*:1])C(=O)[*:2]; X2 = CCCC[C@@H](O)C[C@@H](C)C[C@H](N[*:1])C(=O)[*:2]; X6 = CCCC[C@H](O)C[C@@H](C)C[C@H](N[*:1])C(=O)[*:2]; X4 = CCCCCCCC[C@@H](C)C[C@H](N[*:1])C(=O)[*:2]; Nva(5-pentanoyl) = CCCCC(=O)CCC[C@H](N)C(=O)O; X1 = CCCCCC[C@@H](C)C[C@H](N[*:1])C(=O)[*:2]; NH((S)CH(Me)CH2NHC2H4OH) = C[C@@H](CNCCO)N*; X9 = CCC(=O)CC(O)CCC[C@H](N[*:1])C(=O)[*:2]; X5 = CCCCCCC(=O)CCC[C@H](N[*:1])C(=O)[*:2]; Gly(decyl) = CCCCCCCCCC[C@H](N)C(=O)O; X7 = O=C([C@H](CCCCO)N[*:1])[*:2]; Aoc(2) = CCCCCC[C@H](N)C(=O)O; hSer = N[C@@H](CCO)C(=O)O; Aib = CC(C)(N)C(=O)O; Butyryl = CCCC(=O)*; βAla = NCCC(=O)O

Columns and labels:
Type in all cases: functional, cell-based
[1] = tested on: NCI-H460; experiment: Antiproliferative activity against human NCI-H460 cells incubated for 5 days by SRB assay; settings: NCI-H460, 120 h
Procedure, shortened: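 Cultured in alpha MEM + 5% FCS, 37 °C, 5% CO2; STR-authenticated, <3 months passage. Seeded at 300 cells/well and attached overnight, then given duplicate 3-fold serial dilutions of peptide (30 mM DMSO stock) for 5 days. Read-out was sulphorhodamine B staining. IC50 was interpolated from a 4-parameter logistic fit versus peptide-free controls. Values are mean ± SEM of 2–3 independent experiments.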

[2] = tested on: SK-BR-3; experiment: Antiproliferative activity against human SKBR3 cells incubated for 5 days by SRB assay; settings: SK-BR-3, 120 h
Procedure, shortened: (§1)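 STR-authenticated cells, <3 months passage, in DMEM + 10% FCS at 37 °C, 5% CO2, were seeded at 2000 cells/well and attached overnight. They were then exposed in duplicate to 3-fold serial dilutions from a 30 mM DMSO stock for 5 days. Staining was with sulphorhodamine B. IC50 was interpolated from 4-parameter logistic fits versus peptide-free controls on the same plate. Values are mean ± SEM, n = 2–3 independent experiments.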

[3] = tested on: T47D; experiment: Antiproliferative activity against human T47D cells incubated for 5 days by SRB assay; settings: 120 h
Procedure, shortened: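 Cells were grown in RPMI + 10% FCS (37 °C, 5% CO2, STR-authenticated, <3 months passage) and seeded at 1500 cells/well. After overnight attachment they received 3-fold serial dilutions (30 mM DMSO stock) in duplicate for 5 days. Total cells were measured by sulphorhodamine B staining. IC50 was interpolated from a 4-parameter logistic fit against same-plate untreated controls. Values are mean ± SEM, n = 2–3.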

[4] = tested on: MDA-MB-468; experiment: Antiproliferative activity against human MDA-MB-468 cells incubated for 5 days by SRB assay; settings: MDA-MB-468, 120 h; procedure, shortened: as §1

Row | Compound | IC50 [1] [nM] | IC50 [2] [nM] | IC50 [3] [nM] | IC50 [4] [nM]
1 | CCCCCC[C@@H](C)C[C@H](NC(=O)C(C)(C)NC(=O)C(C)(C)NC(=O)[C@H](CCCCN)NC(=O)[C@@H]1CCCN1C(=O)CCC)C(=O)N[C@@H](CC(C)C)C(=O)NC(C)(C)C(=O)N[C@@H](CC(C)C)C(=O)NCCC(=O)N[C@@H](C)CNCCO (Butyryl-PK[Aib][Aib][X1]L[Aib]L[βAla]-{NH((S)CH(Me)CH2NHC2H4OH)}) | > 1000 | > 1000 | > 1000 | > 1000
2 | CCCCCC[C@@H](C)C[C@H](NC(=O)C(C)(C)NC(=O)C(C)(C)NC(=O)[C@H](CC(C)C)NC(=O)[C@@H]1CCCN1C(=O)CCC)C(=O)N[C@@H](CC(C)C)C(=O)NC(C)(C)C(=O)N[C@@H](CC(C)C)C(=O)NCCC(=O)N[C@@H](C)CNCCO (Butyryl-PL[Aib][Aib][X1]L[Aib]L[βAla]-{NH((S)CH(Me)CH2NHC2H4OH)}) | 130 | 280 | 70 | 90
3 | CCCCCC[C@@H](C)C[C@H](NC(=O)C(C)(C)NC(=O)C(C)(C)NC(=O)[C@H](CO)NC(=O)[C@@H]1CCCN1C(=O)CCC)C(=O)N[C@@H](CC(C)C)C(=O)NC(C)(C)C(=O)N[C@@H](CC(C)C)C(=O)NCCC(=O)N[C@@H](C)CNCCO (Butyryl-PS[Aib][Aib][X1]L[Aib]L[βAla]-{NH((S)CH(Me)CH2NHC2H4OH)}) | 127 | > 500 | 66 | 74
4 | CCCCCC[C@@H](C)C[C@H](NC(=O)C(C)(C)NC(=O)C(C)(C)NC(=O)[C@H](CCCCCC)NC(=O)[C@@H]1CCCN1C(=O)CCC)C(=O)N[C@@H](CC(C)C)C(=O)NC(C)(C)C(=O)N[C@@H](CC(C)C)C(=O)NCCC(=O)N[C@@H](C)CNCCO (Butyryl-P[Aoc(2)][Aib][Aib][X1]L[Aib]L[βAla]-{NH((S)CH(Me)CH2NHC2H4OH)}) | 190 | 240 | 170 | 140
5 | CCCCCCCCCC[C@H](NC(=O)[C@@H]1CCCN1C(=O)CCC)C(=O)NC(C)(C)C(=O)NC(C)(C)C(=O)N[C@@H](C[C@H](C)CCCCCC)C(=O)N[C@@H](CC(C)C)C(=O)NC(C)(C)C(=O)N[C@@H](CC(C)C)C(=O)NCCC(=O)N[C@@H](C)CNCCO (Butyryl-P[Gly(decyl)][Aib][Aib][X1]L[Aib]L[βAla]-{NH((S)CH(Me)CH2NHC2H4OH)}) | 382 | 280 | 232 | 59
6 | CCCCCC[C@@H](C)C[C@H](NC(=O)C(C)(C)NC(=O)C(C)(C)NC(=O)[C@H](CCCC(=O)CCCC)NC(=O)[C@@H]1CCCN1C(=O)CCC)C(=O)N[C@@H](CC(C)C)C(=O)NC(C)(C)C(=O)N[C@@H](CC(C)C)C(=O)NCCC(=O)N[C@@H](C)CNCCO (Butyryl-P[Nva(5-pentanoyl)][Aib][Aib][X1]L[Aib]L[βAla]-{NH((S)CH(Me)CH2NHC2H4OH)}) | 10 | 30 | 10 | 10
7 | CCCCCC[C@@H](C)C[C@H](NC(=O)C(C)(C)NC(=O)C(C)(C)NC(=O)[C@H](C[C@H](C)C[C@H](O)CCCC)NC(=O)[C@@H]1CCCN1C(=O)CCC)C(=O)N[C@@H](CC(C)C)C(=O)NC(C)(C)C(=O)N[C@@H](CC(C)C)C(=O)NCCC(=O)N[C@@H](C)CNCCO (Butyryl-P[X2][Aib][Aib][X1]L[Aib]L[βAla]-{NH((S)CH(Me)CH2NHC2H4OH)}) | 126 | 327 | 197 | 111
8 | CCCCCC[C@@H](C)C[C@H](NC(=O)C(C)(C)NC(=O)C(C)(C)NC(=O)[C@H](C[C@H](C)C[C@H](O)CC(=O)CC)NC(=O)[C@@H]1CCCN1C(=O)CCC)C(=O)N[C@@H](CC(C)C)C(=O)NC(C)(C)C(=O)N[C@@H](CC(C)C)C(=O)NCCC(=O)N[C@@H](C)CNCCO (Butyryl-P[X3][Aib][Aib][X1]L[Aib]L[βAla]-{NH((S)CH(Me)CH2NHC2H4OH)}) | 8 | 35 | 7 | 11
9 | CCCCCCCC[C@@H](C)C[C@H](NC(=O)[C@@H]1CCCN1C(=O)CCC)C(=O)NC(C)(C)C(=O)NC(C)(C)C(=O)N[C@@H](C[C@H](C)CCCCCC)C(=O)N[C@@H](CC(C)C)C(=O)NC(C)(C)C(=O)N[C@@H](CC(C)C)C(=O)NCCC(=O)N[C@@H](C)CNCCO (Butyryl-P[X4][Aib][Aib][X1]L[Aib]L[βAla]-{NH((S)CH(Me)CH2NHC2H4OH)}) | 37 | 236 | 31 | 40
10 | CCCCCCC(=O)CCC[C@H](NC(=O)[C@@H]1CCCN1C(=O)CCC)C(=O)NC(C)(C)C(=O)NC(C)(C)C(=O)N[C@@H](C[C@H](C)CCCCCC)C(=O)N[C@@H](CC(C)C)C(=O)NC(C)(C)C(=O)N[C@@H](CC(C)C)C(=O)NCCC(=O)N[C@@H](C)CNCCO (Butyryl-P[X5][Aib][Aib][X1]L[Aib]L[βAla]-{NH((S)CH(Me)CH2NHC2H4OH)}) | 5 | 18 | 6 | 8
11 | CCCCCC[C@@H](C)C[C@H](NC(=O)C(C)(C)NC(=O)C(C)(C)NC(=O)[C@H](C[C@H](C)C[C@@H](O)CCCC)NC(=O)[C@@H]1CCCN1C(=O)CCC)C(=O)N[C@@H](CC(C)C)C(=O)NC(C)(C)C(=O)N[C@@H](CC(C)C)C(=O)NCCC(=O)N[C@@H](C)CNCCO (Butyryl-P[X6][Aib][Aib][X1]L[Aib]L[βAla]-{NH((S)CH(Me)CH2NHC2H4OH)}) | 234 | > 500 | 264 | 297
12 | CCCCCC[C@@H](C)C[C@H](NC(=O)C(C)(C)NC(=O)C(C)(C)NC(=O)[C@H](CCCCO)NC(=O)[C@@H]1CCCN1C(=O)CCC)C(=O)N[C@@H](CC(C)C)C(=O)NC(C)(C)C(=O)N[C@@H](CC(C)C)C(=O)NCCC(=O)N[C@@H](C)CNCCO (Butyryl-P[X7][Aib][Aib][X1]L[Aib]L[βAla]-{NH((S)CH(Me)CH2NHC2H4OH)}) | 28 | 59 | 14 | 25
13 | CCCCCC[C@@H](C)C[C@H](NC(=O)C(C)(C)NC(=O)C(C)(C)NC(=O)[C@H](C[C@H](C)C[C@@H](O)CC(=O)CC)NC(=O)[C@@H]1CCCN1C(=O)CCC)C(=O)N[C@@H](CC(C)C)C(=O)NC(C)(C)C(=O)N[C@@H](CC(C)C)C(=O)NCCC(=O)N[C@@H](C)CNCCO (Butyryl-P[X8][Aib][Aib][X1]L[Aib]L[βAla]-{NH((S)CH(Me)CH2NHC2H4OH)}) | 5 | 32 | 5 | 8
14 | CCCCCC[C@@H](C)C[C@H](NC(=O)C(C)(C)NC(=O)C(C)(C)NC(=O)[C@H](CCCC(O)CC(=O)CC)NC(=O)[C@@H]1CCCN1C(=O)CCC)C(=O)N[C@@H](CC(C)C)C(=O)NC(C)(C)C(=O)N[C@@H](CC(C)C)C(=O)NCCC(=O)N[C@@H](C)CNCCO (stereo partly drawn) (Butyryl-P[X9][Aib][Aib][X1]L[Aib]L[βAla]-{NH((S)CH(Me)CH2NHC2H4OH)}) | 190 | 500 | 80 | 70
15 | CCCCCC[C@@H](C)C[C@H](NC(=O)C(C)(C)NC(=O)C(C)(C)NC(=O)[C@H](CCO)NC(=O)[C@@H]1CCCN1C(=O)CCC)C(=O)N[C@@H](CC(C)C)C(=O)NC(C)(C)C(=O)N[C@@H](CC(C)C)C(=O)NCCC(=O)N[C@@H](C)CNCCO (Butyryl-P[hSer][Aib][Aib][X1]L[Aib]L[βAla]-{NH((S)CH(Me)CH2NHC2H4OH)}) | 30 | 108 | 20 | 30
16 | CCCCCC[C@@H](C)C[C@H](NC(=O)C(C)(C)NC(=O)C(C)(C)NC(=O)[C@H](CCCC(O)CCCC)NC(=O)[C@@H]1CCCN1C(=O)CCC)C(=O)N[C@@H](CC(C)C)C(=O)NC(C)(C)C(=O)N[C@@H](CC(C)C)C(=O)NCCC(=O)N[C@@H](C)CNCCO (mixture of isomers) | 8 | 100 | 8 | 20
